From ChEMBL document CHEMBL1121797, “Studies on chiral interactions of 1-(2,5-dimethoxy-4-methylphenyl)-2-aminopropane and the corresponding N-hydroxy metabolites with cytochrome P-450” (J Med Chem, 1981)

Legend:
[1] = Initial rates of formation of metabolic intermediate Cytochrome P-450 at compound concentration of 7.5-180 uM; type: ADME
Method in brief: (§1)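 Rabbit liver microsomes at 2 mg protein/mL with 0.1 mM EDTA, 37 °C, NADPH-dependent. Substrate tested at several concentrations. ΔA457–500 nm followed against time. Rate is the initial slope per nmol P-450 per min; extent is the plateau absorbance. Runs disturbed by a transient 450-nm species were discarded.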

[2] = Initial rates of formation of metabolic intermediate Cytochrome P-450 at compound concentration of 30 uM; type: ADME
Method in brief: (§2)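 Rabbit liver microsomes at 2 mg protein/mL with 0.1 mM EDTA, 37 °C, substrate 30 μM. Complex formation started with 0.4 mM NADPH and followed by dual-wavelength absorbance, 457 vs 500 nm. Initial rate is the initial slope, ΔA×10^4 per nmol P-450 per min. Extent is the plateau absorbance. Lag is the time from NADPH addition to first 457-nm chromophore. Triplicate or single runs.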

Cytochrome P450 2C19 [3] = target: T1, Cytochrome P450 2C19 (Homo sapiens, UniProt P33261); assay: Apparent binding affinity of compound (10.8-60.0 uM) in Cytochrome P450 binding; type: ADME, Oryctolagus cuniculus; settings: read-out: Ks
[4] = Extent rates of formation of metabolic intermediate Cytochrome P-450 at compound concentration of 30 uM; type: ADME; method in brief: as §2
[5] = Extent rates of formation of metabolic intermediate Cytochrome P-450 at compound concentration of 7.5-180 uM; type: ADME; method in brief: as §1
[6] = Lag time between the addition of compound (30 uM) and the first appearance of chromophore; type: ADME; method in brief: as §2
[7] = Initial rates of formation of metabolic intermediate Cytochrome P-450 with compound concentration of 30 uM; type: ADME
Method in brief: (§3)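 Cross-inhibition in NADPH-supplemented rabbit liver microsomes at 37 °C. Preincubation with amine at 30, 150 or 300 μM while 457-nm complex formation was monitored. Once it plateaued (6–8 min), racemic hydroxylamine was added at 300 μM. Initial rate and plateau extent were read from ΔA457–500 nm vs time, per nmol P-450.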

[8] = Extent rates of formation of metabolic intermediate Cytochrome P-450 at compound concentration of 7.5-120 uM; type: ADME; method in brief: as §1
[9] = Initial rates of formation of metabolic intermediate Cytochrome P-450 with compound concentration of 300 uM; type: ADME; method in brief: as §3
[10] = Initial rates of formation of metabolic intermediate Cytochrome P-450 with compound concentration of 150 uM; type: ADME; method in brief: as §3
[11] = Initial rates of formation of metabolic intermediate Cytochrome P-450 at compound concentration of 7.5-120 uM; type: ADME; method in brief: as §1
Cytochrome P450 2C19 [12] = target: T1, Cytochrome P450 2C19; assay: Apparent binding affinity constant of compound (1.8-60.0) for Cytochrome P450; type: ADME, Oryctolagus cuniculus; settings: read-out: Ks
[13] = Extent rates of formation of metabolic intermediate Cytochrome P-450 at compound concentration of 15-180 uM; type: ADME; method in brief: as §1
Cytochrome P450 2C19 [14] = target: T1, Cytochrome P450 2C19; assay: Apparent binding affinity of compound (15.0-45.0 uM) in Cytochrome P450 binding; type: ADME, Oryctolagus cuniculus; settings: read-out: Ks
[15] = Initial rates of formation of metabolic intermediate Cytochrome P-450 at compound concentration of 15-180 uM; type: ADME; method in brief: as §1

T1 sequence (P33261 whole entry): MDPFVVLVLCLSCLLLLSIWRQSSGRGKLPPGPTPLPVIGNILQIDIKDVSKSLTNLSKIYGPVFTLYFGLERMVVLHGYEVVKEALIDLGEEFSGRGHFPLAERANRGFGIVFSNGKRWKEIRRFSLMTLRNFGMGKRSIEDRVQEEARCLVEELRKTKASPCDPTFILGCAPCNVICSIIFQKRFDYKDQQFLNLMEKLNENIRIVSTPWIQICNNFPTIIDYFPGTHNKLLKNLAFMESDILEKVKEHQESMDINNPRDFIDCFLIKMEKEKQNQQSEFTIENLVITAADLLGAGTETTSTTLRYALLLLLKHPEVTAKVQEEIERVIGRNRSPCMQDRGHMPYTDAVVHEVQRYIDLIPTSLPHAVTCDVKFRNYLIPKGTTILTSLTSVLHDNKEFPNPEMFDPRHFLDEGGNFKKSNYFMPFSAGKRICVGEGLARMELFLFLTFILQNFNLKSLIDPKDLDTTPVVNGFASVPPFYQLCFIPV

SMILES	Rate [1]	Rate [2]	Kd (Cytochrome P450 2C19 [3]) [µM]	Rate [4]	Rate [5]	Lag time [6] [s]	Rate [7]	Extent [8]	Extent [4]	Rate [9]	Rate [10]	Rate [11]	Kd (Cytochrome P450 2C19 [12]) [µM]	Rate [13]	Kd (Cytochrome P450 2C19 [14]) [µM]	Rate [15]
COc1cc(C[C@@H](C)NO)c(OC)cc1C	30	182	22	124	23	0										
COc1cc(C[C@H](C)N)c(OC)cc1C		3.1				136	1.7	0	29	1.1	1.5	0	6			
COc1cc(C[C@H](C)NO)c(OC)cc1C		211		161		0								34	68	66
